Hits are enriched below; roughly 1.2% of the tested compounds scored in any of these assays.
NSD2 inh: blocks human histone methyltransferase NSD2; inhibition, % at 12.5 µM; O96028; 310,000 tested, 0.54% active; NSD2 peptide methylation, AlphaScreen, 120 min; in the data active = inhibition above about 50%
FN deposition inh: fibronectin deposition inhibition | AH1F fibroblasts, Alexa488-fibronectin deposition fluorescence, overnight | inhibition, % at 12.6 µM | 350,000 tested, 0.086% active;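 active = mean inhibition across replicates of 30% or more, regardless of how many single replicates reach that level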;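 note: positive control wells lacked labelled fibronectin entirely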
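Assay system: AH1F fibroblast monolayer, labelled fibronectin deposition. Amount: 10000 cells per well. Also added: labelled fibronectin 24 nM. Compound: single-point pinned compound. Incubation: cell attachment 1 h, compound and FN exposure overnight. Detection: fluorescence after three HBSS washes, excitation 485 nm, emission 525 nm. Read-out: inhibition of fibronectin deposition signal.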
AF4-AF9 inh: blocks AF4 peptide binding to human AF9; AlphaScreen, biotin-AF4 peptide binding to FLAG-AF9; AID 651704; 350,000 tested, 0.47% active; inhibition, % at 10 µM;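 active = every replicate reaching a set inhibition limit, whatever the replicate mean, cut at about 25% in these data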;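 note: 0% = plate neutral control median and 100% = total signal loss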
N-glyco inh: blocks N-linked glycosylation in D54 reporter cells. D54 ERlucT glycosylation luciferase reporter, 24 h; percent of 100 nM tunicamycin response. reporter increase, % at 12.5 µM. 360,000 tested, 0.23% active;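 active = mean luciferase reporter signal, scaled so untreated is 0 and the glycosylation-blocking control 100, at or above a set limit in every replicate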;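 note: luciferase carries N-glycosylation sites so blocking glycosylation raises the light; 0% = median of neutral control wells and 100% = median of 100 nM tunicamycin wells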
RAD52 anneal inh: blocks human RAD52 DNA annealing. 360,000 tested, 0.46% active. P43351. AID 651710. recombinant RAD52 DNA annealing, FRET fluorescence. inhibition, % at 18.7 µM;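 active = every replicate showing at least 50% inhibition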
RAD54 branch: RAD54 (human) branch migration inhibition. Q92698. RAD54 Holliday junction branch migration, FAM/BHQ fluorescence. inhibition, % at 10.4 µM. 360,000 tested, 0.14% active. AID 602329;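 active = mean normalized replicate activity at least 40 and at least half of replicates scoring 40 or more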;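 note: 0% = median of neutral control wells and 100% = median of positive control wells; inhibitors cause a drop in the FAM fluorescence signal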
Target sequence (Q92698 whole entry, looked up): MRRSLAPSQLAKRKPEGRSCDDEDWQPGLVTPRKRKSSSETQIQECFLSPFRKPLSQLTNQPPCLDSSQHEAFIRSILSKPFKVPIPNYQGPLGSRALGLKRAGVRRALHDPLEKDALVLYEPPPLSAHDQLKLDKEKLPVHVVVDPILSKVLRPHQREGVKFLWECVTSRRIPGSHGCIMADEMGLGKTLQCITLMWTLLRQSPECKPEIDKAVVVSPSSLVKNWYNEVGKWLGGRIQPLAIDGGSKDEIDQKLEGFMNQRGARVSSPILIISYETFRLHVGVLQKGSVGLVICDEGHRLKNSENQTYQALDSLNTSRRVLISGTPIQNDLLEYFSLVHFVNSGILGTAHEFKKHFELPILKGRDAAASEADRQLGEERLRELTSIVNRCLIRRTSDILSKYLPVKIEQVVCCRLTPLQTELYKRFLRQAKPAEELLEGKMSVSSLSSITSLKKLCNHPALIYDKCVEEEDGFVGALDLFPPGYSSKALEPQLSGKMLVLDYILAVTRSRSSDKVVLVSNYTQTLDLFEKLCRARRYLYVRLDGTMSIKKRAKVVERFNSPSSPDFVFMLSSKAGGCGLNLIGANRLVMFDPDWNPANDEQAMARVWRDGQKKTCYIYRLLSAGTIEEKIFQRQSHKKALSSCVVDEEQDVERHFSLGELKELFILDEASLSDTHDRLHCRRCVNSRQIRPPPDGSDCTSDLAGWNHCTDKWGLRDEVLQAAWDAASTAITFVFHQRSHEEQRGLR
An asterisk follows results filed as active; nt = not tested or not shown.

SMILES | NSD2 inh | FN deposition inh | AF4-AF9 inh | N-glyco inh | RAD52 anneal inh | RAD54 branch
Cn1cnc(S(=O)(=O)N2CCN(c3ccccc3)CC2)c1 | 0 | 33* | -4 | 0 | -7 | 8
CC(C)NC(=O)N[C@@H]1CC[C@@H](CC(=O)NCCN2CCCC2)O[C@@H]1CO | nt | 3 | -1 | nt | -7 | -1
CC(C)CC#Cc1ccc2c(c1)O[C@H](CN(C)Cc1ccc3c(c1)OCO3)[C@H](C)CN([C@@H](C)CO)S2(=O)=O | nt | nt | 2 | nt | 10 | 10
CO[C@H]1CC[C@H]2CCN(C)C(=O)[C@H](C)[C@@H](OC)CN(C)C(=O)c3cccc(C#N)c3OC[C@H]1O2 | nt | -8 | -15 | nt | 15 | -3
C[C@H]1CCCCO[C@H](CN(C)Cc2ccc3c(c2)OCO3)[C@@H](C)CN([C@@H](C)CO)C(=O)c2cc(NC(=O)Nc3ccccc3)ccc2O1 | nt | -4 | 12 | nt | 56* | -7
O=C(O)COc1ccc2nsnc2c1Cl | -1 | nt | nt | 1 | nt | 1
COc1ccc(NC(=O)C2CCN(S(=O)(=O)c3cccc4nonc34)CC2)cc1OC | -6 | 3 | 26* | 0 | -10 | 5
O=C(C[C@H]1CC[C@@H]2[C@H](COC[C@H](O)CN2CC2CCOCC2)O1)N1CCOCC1 | nt | -9 | -7 | nt | 8 | -6
Cn1c(=O)cc(OCCCC(=O)NC2CCCC2)c2ccccc21 | -2 | 4 | nt | 45* | nt | -4
Cc1ccc(-c2cnc3c(c2)C(=O)N([C@H](C)CO)C[C@H](C)[C@H](CN(C)C(=O)c2cccc(F)c2)O3)cc1 | nt | -6 | -2 | nt | 7 | 0
C[C@@H]1CN([C@@H](C)CO)C(=O)c2cc(NS(=O)(=O)c3cccs3)ccc2O[C@@H]1CN(C)C(=O)Nc1ccc(F)cc1 | nt | -6 | 47* | nt | -7 | -1
Cc1ccc(S(=O)(=O)NCC[C@@H]2CC[C@H](NS(=O)(=O)c3ccccc3Cl)[C@H](CO)O2)cc1 | nt | -8 | -1 | nt | 0 | 2
CN(C)CCCN(C(=O)c1ccc2ccccc2c1)c1nc2cc3c(cc2s1)OCO3 | nt | 10 | 33* | -3 | 50 | 33
CCNC(=O)C[C@H]1CC[C@@H]2[C@H](COc3ccc(NC(=O)c4ccc(F)cc4)cc3C(=O)N2C)O1 | nt | 2 | -2 | nt | 4 | -5
Clc1ccc(-c2csc(=Nc3cccnc3)n2CCCn2ccnc2)cc1Cl | 14 | 12 | 47* | -8 | -39 | nt
C[C@H]1CN([C@@H](C)CO)C(=O)c2cc(-c3ccc(F)cc3)cnc2O[C@H]1CN(C)C(=O)c1ccc(F)cc1 | nt | -2 | -3 | nt | -4 | -9
N#Cc1cccc(-c2ccc(C3[C@@H]4CN(Cc5cocn5)C[C@H]3N4)cc2)c1 (some centres undefined) | nt | 8 | 16 | nt | 65* | nt
N#CC(C#N)=c1ccc2c(c1)N1C3=C(CCCC3)CC3CCCCC31N=2 (centres undefined) | 55* | nt | nt | 2 | nt | -12
Brc1ccc(C2=Nn3c(nnc3-c3n[nH]c4c3CCC4)SC2)cc1 | nt | nt | nt | 42* | nt | 4
CN1C(=O)N(C)c2cccc3cccc1c23 | 0 | -5 | -3 | 0 | -20 | -8
C/C=C/c1ccc2c(c1)O[C@@H](CN(C)CC1CCOCC1)[C@H](C)CN([C@H](C)CO)S2(=O)=O | nt | nt | -3 | nt | nt | 2
COCCn1c(-c2ccc(Br)cc2)csc1=Nc1cccnc1 | nt | nt | 13 | -6 | -22 | nt
Cc1ccc(-c2csc3nc(C)n(N)c(=O)c23)cc1 | -1 | 4 | -1 | -1 | -4 | -10
COc1cc(/C=N/NC(=O)c2cc(-c3c(C)nn(-c4ccccc4)c3C)n[nH]2)ccc1O | 2 | 7 | 3 | 54* | 18 | 0
CC(C)c1c(C(=O)Nc2ccccc2)c(-c2ccccc2)c(-c2ccc(F)cc2)n1CC[C@@H](O)C[C@@H](O)CC(=O)O | nt | 6 | 4 | 80* | -5 | 5
Cc1cccc(Nc2nc(N)c([N+](=O)[O-])c(NCc3ccco3)n2)c1 | 0 | 14 | 14 | -5 | -12 | 7
Cn1nc(-c2ccccc2F)c2cc(C(=O)Nc3ccc4c(c3)OCCO4)sc21 | 3 | 13 | nt | 0 | nt | 12
O=C(NCc1ccccc1)C1Cc2c(-c3cccc(F)c3)ccnc2O1 (centres undefined) | -1 | -1 | -7 | 35* | -57 | 2
CO[C@@H]1CN(C)C(=O)c2ccc(NS(C)(=O)=O)cc2OC[C@H](C)N(CC2CCOCC2)C[C@H]1C | nt | -4 | -4 | nt | -2 | 0

High-throughput results as filed in PubChem BioAssay.
